{"source": "ChEMBL document CHEMBL2434944", "about": "“Novel acetamidothiazole derivatives: synthesis and in vitro anticancer evaluation” (Eur J Med Chem, 2013)", "key": {"[1]": {"system": "A498", "test": "Growth inhibition of human A498 cells assessed as cell growth at 10^-5 M after 48 hrs by sulforhodamine B assay relative to control", "type": "functional", "details": "A498, 48 h, read-out: Activity", "in_short": "(§1)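 NCI-60 single-dose screen at 10^-5 M. Cells grown in RPMI 1640 with 5% FBS and 2 mM L-glutamine, plated at 5,000–40,000 cells/well according to doubling time, and preincubated 24 h at 37°C, 5% CO2. Compound dissolved in DMSO and added. Exposure 48 h. Adherent cells fixed with cold TCA (10% final), suspension cells with 16% final TCA. Read-out is 0.4% SRB staining, dye solubilised in 10 mM Tris, absorbance at 515 nm. Percent growth is calculated against the time-zero plate and untreated control.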"}, "[2]": {"system": "IGROV-1", "test": "Growth inhibition of human IGROV1 cells assessed as cell growth at 10^-5 M after 48 hrs by sulforhodamine B assay relative to control", "type": "functional", "details": "IGROV-1, 48 h, read-out: Activity", "in_short": "as §1"}, "[3]": {"system": "UO-31", "test": "Growth inhibition of human UO31 cells assessed as cell growth at 10^-5 M after 48 hrs by sulforhodamine B assay relative to control", "type": "functional", "details": "UO-31, 48 h, read-out: Activity", "in_short": "(§2)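 NCI-60 single-dose screen, 10^-5 M final. Cells grown in RPMI 1640 with 5% FBS and 2 mM L-glutamine, seeded at 5,000–40,000 cells/well by doubling time. Preincubated 24 h at 37°C, 5% CO2. Compound in DMSO, diluted in medium with gentamicin, then 48 h exposure. Fixed with cold TCA, SRB stained, A515 read. Percent growth vs untreated control, time-zero plate corrected.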"}, "[4]": {"system": "ACHN", "test": "Growth inhibition of human ACHN cells assessed as cell growth at 10^-5 M after 48 hrs by sulforhodamine B assay relative to control", "type": "functional", "details": "read-out: Activity", "in_short": "as §1"}, "[5]": {"system": "SN12C", "test": "Growth inhibition of human SN12C cells assessed as cell growth at 10^-5 M after 48 hrs by sulforhodamine B assay relative to control", "type": "functional", "details": "read-out: Activity", "in_short": "as §1"}, "[6]": {"system": "HOP-62", "test": "Growth inhibition of human HOP62 cells assessed as cell growth at 10^-5 M after 48 hrs by sulforhodamine B assay relative to control", "type": "functional", "details": "HOP-62, 48 h, read-out: Activity", "in_short": "as §1"}, "[7]": {"target": "Epidermal growth factor receptor (Homo sapiens, UniProt P00533)", "sequence (P00533 whole entry)": "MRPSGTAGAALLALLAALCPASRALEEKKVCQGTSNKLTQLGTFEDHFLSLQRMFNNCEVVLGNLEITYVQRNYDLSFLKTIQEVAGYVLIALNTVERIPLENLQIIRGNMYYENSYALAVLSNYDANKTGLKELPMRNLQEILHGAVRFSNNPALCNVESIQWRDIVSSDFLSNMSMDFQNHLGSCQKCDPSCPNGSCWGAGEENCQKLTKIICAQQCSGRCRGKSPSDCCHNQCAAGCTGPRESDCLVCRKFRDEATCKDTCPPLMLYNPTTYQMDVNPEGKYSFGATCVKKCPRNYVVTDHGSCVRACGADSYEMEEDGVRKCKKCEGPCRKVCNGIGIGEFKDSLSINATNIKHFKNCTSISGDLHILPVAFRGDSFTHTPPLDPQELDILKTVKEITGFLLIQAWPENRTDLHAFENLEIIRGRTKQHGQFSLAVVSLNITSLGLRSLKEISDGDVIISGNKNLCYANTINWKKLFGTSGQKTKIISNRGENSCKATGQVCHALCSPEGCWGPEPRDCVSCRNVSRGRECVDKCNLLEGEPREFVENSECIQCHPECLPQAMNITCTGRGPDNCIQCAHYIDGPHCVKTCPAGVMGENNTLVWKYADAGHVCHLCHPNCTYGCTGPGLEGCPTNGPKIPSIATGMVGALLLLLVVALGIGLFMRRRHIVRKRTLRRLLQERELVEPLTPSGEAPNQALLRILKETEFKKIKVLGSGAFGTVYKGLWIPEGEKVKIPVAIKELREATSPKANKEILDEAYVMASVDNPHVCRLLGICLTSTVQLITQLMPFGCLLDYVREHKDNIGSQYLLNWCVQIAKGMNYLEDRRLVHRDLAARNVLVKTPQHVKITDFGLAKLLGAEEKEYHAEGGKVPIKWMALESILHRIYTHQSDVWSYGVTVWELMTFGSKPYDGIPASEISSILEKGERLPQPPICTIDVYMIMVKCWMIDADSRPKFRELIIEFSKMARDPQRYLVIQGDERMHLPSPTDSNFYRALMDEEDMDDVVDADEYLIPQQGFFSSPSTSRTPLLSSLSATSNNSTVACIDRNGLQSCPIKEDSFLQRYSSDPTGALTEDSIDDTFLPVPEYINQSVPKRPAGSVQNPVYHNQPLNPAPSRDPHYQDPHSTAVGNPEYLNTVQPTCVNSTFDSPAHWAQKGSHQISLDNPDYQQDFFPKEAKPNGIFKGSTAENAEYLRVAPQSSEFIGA", "test": "Inhibition of human EGFR"}, "[8]": {"system": "Malme-3M", "test": "Growth inhibition of human MALME-3M cells assessed as cell growth at 10^-5 M after 48 hrs by sulforhodamine B assay relative to control", "type": "functional", "details": "read-out: Activity", "in_short": "as §1"}, "[9]": {"target": "Thymidylate synthase (Homo sapiens, UniProt P04818)", "sequence (P04818 whole entry)": "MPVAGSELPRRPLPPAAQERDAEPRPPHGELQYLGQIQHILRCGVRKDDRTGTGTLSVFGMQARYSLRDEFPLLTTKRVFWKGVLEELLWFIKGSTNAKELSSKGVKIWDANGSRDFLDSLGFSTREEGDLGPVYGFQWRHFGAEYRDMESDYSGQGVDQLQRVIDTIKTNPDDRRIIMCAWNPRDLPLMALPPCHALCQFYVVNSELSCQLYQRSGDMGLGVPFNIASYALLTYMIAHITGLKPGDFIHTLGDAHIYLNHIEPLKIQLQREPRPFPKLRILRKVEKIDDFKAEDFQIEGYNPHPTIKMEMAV", "test": "Inhibition of human thymidylate synthase"}, "[10]": {"system": "786-0", "test": "Growth inhibition of human 786-0 cells assessed as cell growth at 10^-5 M after 48 hrs by sulforhodamine B assay relative to control", "type": "functional", "details": "786-0, 48 h, read-out: Activity", "in_short": "as §1"}, "[11]": {"system": "SK-OV-3", "test": "Growth inhibition of human SKOV3 cells assessed as cell growth at 10^-5 M after 48 hrs by sulforhodamine B assay relative to control", "type": "functional", "details": "SK-OV-3, 48 h, read-out: Activity", "in_short": "as §1"}, "[12]": {"system": "MOLT-4", "test": "Growth inhibition of human MOLT4 cells assessed as cell growth at 10^-5 M after 48 hrs by sulforhodamine B assay relative to control", "type": "functional", "details": "MOLT-4, 48 h, read-out: Activity", "in_short": "as §1"}, "[13]": {"system": "NCI-H23", "test": "Growth inhibition of human NCI-H23 cells assessed as cell growth at 10^-5 M after 48 hrs by sulforhodamine B assay relative to control", "type": "functional", "details": "NCI-H23, 48 h, read-out: Activity", "in_short": "as §1"}, "[14]": {"system": "COLO 205", "test": "Growth inhibition of human COLO205 cells assessed as cell growth at 10^-5 M after 48 hrs by sulforhodamine B assay relative to control", "type": "functional", "details": "COLO 205, 48 h, read-out: Activity", "in_short": "as §1"}, "[15]": {"system": "NCI-H322M", "test": "Growth inhibition of human NCI-H322M cells assessed as cell growth at 10^-5 M after 48 hrs by sulforhodamine B assay relative to control", "type": "functional", "details": "read-out: Activity", "in_short": "as §1"}, "[16]": {"system": "SK-MEL-5", "test": "Growth inhibition of human SK-MEL-5 cells assessed as cell growth at 10^-5 M after 48 hrs by sulforhodamine B assay relative to control", "type": "functional", "details": "SK-MEL-5, 48 h, read-out: Activity", "in_short": "as §1"}, "[17]": {"system": "MDA-MB-468", "test": "Growth inhibition of human MDA-MB-468 cells assessed as cell growth at 10^-5 M after 48 hrs by sulforhodamine B assay relative to control", "type": "functional", "details": "MDA-MB-468, 48 h, read-out: Activity", "in_short": "as §1"}, "[18]": {"test": "Growth inhibition of human NCI-ADR-RES cells assessed as cell growth at 10^-5 M after 48 hrs by sulforhodamine B assay relative to control", "type": "functional", "details": "read-out: Activity", "in_short": "as §1"}, "[19]": {"system": "RXF 393", "test": "Growth inhibition of human RXF393 cells assessed as cell growth at 10^-5 M after 48 hrs by sulforhodamine B assay relative to control", "type": "functional", "details": "RXF 393, 48 h, read-out: Activity", "in_short": "as §1"}, "[20]": {"system": "SR", "test": "Growth inhibition of human SR cells assessed as cell growth at 10^-5 M after 48 hrs by sulforhodamine B assay relative to control", "type": "functional", "details": "read-out: Activity", "in_short": "as §2"}, "[21]": {"system": "SNB-75", "test": "Growth inhibition of human SNB75 cells assessed as cell growth at 10^-5 M after 48 hrs by sulforhodamine B assay relative to control", "type": "functional", "details": "SNB-75, 48 h, read-out: Activity", "in_short": "as §1"}, "[22]": {"system": "A549", "test": "Growth inhibition of human A549 cells assessed as cell growth at 10^-5 M after 48 hrs by sulforhodamine B assay relative to control", "type": "functional", "details": "A549, 48 h, read-out: Activity", "in_short": "as §1"}, "[23]": {"system": "MCF7", "test": "Growth inhibition of human MCF7 cells assessed as cell growth at 10^-5 M after 48 hrs by sulforhodamine B assay relative to control", "type": "functional", "details": "MCF7, 48 h, read-out: Activity", "in_short": "as §1"}, "[24]": {"system": "CCRF-CEM", "test": "Growth inhibition of human CCRF-CEM cells assessed as cell growth at 10^-5 M after 48 hrs by sulforhodamine B assay relative to control", "type": "functional", "details": "read-out: Activity", "in_short": "as §1"}, "[25]": {"test": "Growth inhibition of human HCC2998 cells assessed as cell growth at 10^-5 M after 48 hrs by sulforhodamine B assay relative to control", "type": "functional", "details": "HCC 2998, 48 h, read-out: Activity", "in_short": "as §1"}, "[26]": {"system": "NCI-H460", "test": "Growth inhibition of human NCI-H460 cells assessed as cell growth at 10^-5 M after 48 hrs by sulforhodamine B assay relative to control", "type": "functional", "details": "NCI-H460, 48 h, read-out: Activity", "in_short": "as §1"}, "[27]": {"system": "SF-539", "test": "Growth inhibition of human SF539 cells assessed as cell growth at 10^-5 M after 48 hrs by sulforhodamine B assay relative to control", "type": "functional", "details": "SF-539, 48 h, read-out: Activity", "in_short": "as §1"}, "[28]": {"system": "OVCAR-3", "test": "Growth inhibition of human OVCAR3 cells assessed as cell growth at 10^-5 M after 48 hrs by sulforhodamine B assay relative to control", "type": "functional", "details": "OVCAR-3, 48 h, read-out: Activity", "in_short": "as §1"}, "[29]": {"system": "PC-3", "test": "Growth inhibition of human PC3 cells assessed as cell growth at 10^-5 M after 48 hrs by sulforhodamine B assay relative to control", "type": "functional", "details": "PC-3, 48 h, read-out: Activity", "in_short": "as §1"}}, "note": "pKi: −log10 of the molar value."}
{"smiles": "CN1CCN(C(=O)Cn2c(-c3ccc(Cl)cc3)csc2=N)CC1", "values": [{"measurement": "growth at 10 µM", "setting": "[1]", "value": 80, "unit": "%"}, {"measurement": "growth at 10 µM", "setting": "[2]", "value": 93.1, "unit": "%"}, {"measurement": "growth at 10 µM", "setting": "[3]", "value": 89.2, "unit": "%"}, {"measurement": "growth at 10 µM", "setting": "[4]", "value": 98.6, "unit": "%"}, {"measurement": "growth at 10 µM", "setting": "[5]", "value": 92.8, "unit": "%"}, {"measurement": "growth at 10 µM", "setting": "[6]", "value": 101, "unit": "%"}, {"measurement": "pKi", "setting": "[7]", "value": 4.81}, {"measurement": "growth at 10 µM", "setting": "[8]", "value": 99.6, "unit": "%"}, {"measurement": "pKi", "setting": "[9]", "value": 6.47}, {"measurement": "growth at 10 µM", "setting": "[10]", "value": 97, "unit": "%"}, {"measurement": "growth at 10 µM", "setting": "[11]", "value": 92.5, "unit": "%"}, {"measurement": "growth at 10 µM", "setting": "[12]", "value": 75.1, "unit": "%"}, {"measurement": "growth at 10 µM", "setting": "[13]", "value": 100, "unit": "%"}, {"measurement": "growth at 10 µM", "setting": "[14]", "value": 101, "unit": "%"}, {"measurement": "growth at 10 µM", "setting": "[15]", "value": 95.9, "unit": "%"}, {"measurement": "growth at 10 µM", "setting": "[16]", "value": 100, "unit": "%"}, {"measurement": "growth at 10 µM", "setting": "[17]", "value": 96.8, "unit": "%"}, {"measurement": "growth at 10 µM", "setting": "[18]", "value": 98, "unit": "%"}, {"measurement": "growth at 10 µM", "setting": "[19]", "value": 108, "unit": "%"}, {"measurement": "growth at 10 µM", "setting": "[20]", "value": 78.5, "unit": "%"}, {"measurement": "growth at 10 µM", "setting": "[21]", "value": 79.5, "unit": "%"}, {"measurement": "growth at 10 µM", "setting": "[22]", "value": 90.1, "unit": "%"}, {"measurement": "growth at 10 µM", "setting": "[23]", "value": 92.2, "unit": "%"}, {"measurement": "growth at 10 µM", "setting": "[24]", "value": 89.1, "unit": "%"}, {"measurement": "growth at 10 µM", "setting": "[25]", "value": 97.5, "unit": "%"}, {"measurement": "growth at 10 µM", "setting": "[26]", "value": 101, "unit": "%"}, {"measurement": "growth at 10 µM", "setting": "[27]", "value": 100, "unit": "%"}, {"measurement": "growth at 10 µM", "setting": "[28]", "value": 101, "unit": "%"}, {"measurement": "growth at 10 µM", "setting": "[29]", "value": 83.3, "unit": "%"}]}
